The structures appear in SMILES notation.

Among the data in ChEMBL document CHEMBL3526053, “Species-dependent uptake of glycylsarcosine but not oseltamivir in Pichia pastoris expressing the rat, mouse, and human intestinal peptide transporter PEPT1” (Drug Metab Dispos, 2012) are Drug uptake, Kd and uptake ratio values, retold here.

What all share (type): ADME
The target in series [1] is T1, Solute carrier family 15 member 1 (Rattus norvegicus, UniProt P51574).
T1 sequence (P51574 whole entry): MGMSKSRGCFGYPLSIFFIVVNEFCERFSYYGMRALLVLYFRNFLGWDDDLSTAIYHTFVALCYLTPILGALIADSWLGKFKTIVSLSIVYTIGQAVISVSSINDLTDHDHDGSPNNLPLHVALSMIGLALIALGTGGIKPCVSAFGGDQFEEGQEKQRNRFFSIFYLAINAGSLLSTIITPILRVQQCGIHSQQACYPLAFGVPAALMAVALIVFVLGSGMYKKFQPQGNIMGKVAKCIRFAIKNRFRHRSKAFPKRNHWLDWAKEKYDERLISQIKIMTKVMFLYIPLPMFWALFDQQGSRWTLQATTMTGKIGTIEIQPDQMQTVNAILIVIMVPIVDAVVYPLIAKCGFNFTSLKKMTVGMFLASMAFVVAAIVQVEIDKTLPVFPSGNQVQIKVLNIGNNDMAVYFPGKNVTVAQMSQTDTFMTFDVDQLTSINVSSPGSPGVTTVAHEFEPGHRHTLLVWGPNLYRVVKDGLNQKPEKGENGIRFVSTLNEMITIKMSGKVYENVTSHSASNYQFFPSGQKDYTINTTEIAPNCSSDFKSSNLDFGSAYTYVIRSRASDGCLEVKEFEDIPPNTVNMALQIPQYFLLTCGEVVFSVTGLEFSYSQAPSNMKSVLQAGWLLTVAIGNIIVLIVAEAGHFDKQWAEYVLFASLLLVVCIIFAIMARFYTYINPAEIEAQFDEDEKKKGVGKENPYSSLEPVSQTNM
Kind of series: Drug uptake in Pichia pastoris GS115 expressing rat recombinant PEPT1 at 5 uM after 30s by dual-channel liquid scintillation counting analysis in presence of TEA relative to control. As to conditions: 0.5 min. In outline:
(§1)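 [3H]GlySar 5.0 µM final, 30-s uptake at 24°C in 100 mM potassium phosphate pH 6.5, with or without a potential inhibitor at 10 mM. Cells are methanol-induced transformants. Values are vector-subtracted and expressed as percent of buffer control. Mean ± SE (n=3). ANOVA with Dunnett's test.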

The target of series [2] is T1, Solute carrier family 15 member 1. Kind of series: Activity at rat recombinant PEPT1 expressed in Pichia pastoris GS115 assessed as non-saturable rate constant after 30s by dual-channel liquid scintillation counting analysis. In outline: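 [3H]GlySar concentration series 0.005-10 mM, 30-s uptake at 24°C in 100 mM potassium phosphate pH 6.5. Cells come from His+Mut+ GS115 transformants induced 20-24 h in methanol medium. Uptake is normalised to OD600. Data are fitted to Michaelis-Menten plus a first-order nonsaturable term (Kd), weighting unity. Parameters are mean ± SE (n=9).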

Series [3] concerns the target T2, Solute carrier family 15 member 1 (Homo sapiens, UniProt P46059).
T2 sequence (P46059 whole entry): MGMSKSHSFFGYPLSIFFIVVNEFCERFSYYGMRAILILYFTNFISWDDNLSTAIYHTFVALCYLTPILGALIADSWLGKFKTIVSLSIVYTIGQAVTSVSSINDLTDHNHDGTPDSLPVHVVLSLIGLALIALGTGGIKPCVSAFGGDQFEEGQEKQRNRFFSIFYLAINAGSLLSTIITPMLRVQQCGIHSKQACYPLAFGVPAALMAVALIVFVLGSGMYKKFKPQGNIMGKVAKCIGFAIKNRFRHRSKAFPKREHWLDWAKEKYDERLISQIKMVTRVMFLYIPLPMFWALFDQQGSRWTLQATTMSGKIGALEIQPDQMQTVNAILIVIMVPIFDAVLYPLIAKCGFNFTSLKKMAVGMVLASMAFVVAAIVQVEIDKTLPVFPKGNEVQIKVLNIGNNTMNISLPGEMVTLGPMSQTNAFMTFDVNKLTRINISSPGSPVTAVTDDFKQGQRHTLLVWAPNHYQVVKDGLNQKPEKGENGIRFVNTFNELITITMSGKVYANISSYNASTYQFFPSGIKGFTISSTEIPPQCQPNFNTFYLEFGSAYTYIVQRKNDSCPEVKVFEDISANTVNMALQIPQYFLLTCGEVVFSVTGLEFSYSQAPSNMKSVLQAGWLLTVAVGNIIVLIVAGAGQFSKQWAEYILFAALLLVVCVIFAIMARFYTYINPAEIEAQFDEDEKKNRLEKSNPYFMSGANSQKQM
The experiment in a line: Drug uptake in Pichia pastoris GS115 expressing human recombinant PEPT1 at 5 uM after 30s by dual-channel liquid scintillation counting analysis in presence of elacridar relative to control. As to conditions: 0.5 min. In a few lines: as §1

For series [4], the target named is T3, Solute carrier family 15 member 1 (Mus musculus, UniProt Q9JIP7).
T3 sequence (Q9JIP7 whole entry): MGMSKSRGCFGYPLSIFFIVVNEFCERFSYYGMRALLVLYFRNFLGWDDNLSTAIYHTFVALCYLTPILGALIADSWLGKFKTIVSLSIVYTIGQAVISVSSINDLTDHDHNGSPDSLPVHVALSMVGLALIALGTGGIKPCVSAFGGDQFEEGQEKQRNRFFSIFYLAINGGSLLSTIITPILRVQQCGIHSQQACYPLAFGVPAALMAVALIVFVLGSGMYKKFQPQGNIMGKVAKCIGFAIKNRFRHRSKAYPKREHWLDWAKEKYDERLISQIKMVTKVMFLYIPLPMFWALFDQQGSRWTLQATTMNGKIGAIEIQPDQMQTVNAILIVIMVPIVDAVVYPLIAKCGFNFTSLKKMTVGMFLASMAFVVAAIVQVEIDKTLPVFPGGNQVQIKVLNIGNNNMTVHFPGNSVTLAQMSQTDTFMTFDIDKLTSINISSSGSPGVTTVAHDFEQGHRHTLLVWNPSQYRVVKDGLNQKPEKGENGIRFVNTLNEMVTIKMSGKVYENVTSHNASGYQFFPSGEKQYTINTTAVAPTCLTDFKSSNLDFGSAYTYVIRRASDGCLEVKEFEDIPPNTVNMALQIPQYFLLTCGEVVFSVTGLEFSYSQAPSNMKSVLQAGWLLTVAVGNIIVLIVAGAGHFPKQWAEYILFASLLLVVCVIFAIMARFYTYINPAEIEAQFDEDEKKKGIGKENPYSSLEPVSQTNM
The experiment in a line: Drug uptake in Pichia pastoris GS115 expressing mouse recombinant PEPT1 at 5 uM after 30s by dual-channel liquid scintillation counting analysis in presence of cefazolin relative to control. As to conditions: 0.5 min. In outline: as §1

A further series concerns the target T4, PEPT1 (Mus musculus, UniProt Q9JIP7).
T4 sequence (Q9JIP7 whole entry): T3 sequence (Q9JIP7 whole entry)
Kind of series: Drug uptake in Pichia pastoris GS115 expressing mouse recombinant PEPT1 at 5 uM after 30s by dual-channel liquid scintillation counting analysis relative to vector control. To be noted: read-out: FC. In outline:
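5.0 µM radiolabelled substrate uptake for 30 s at 24°C in pH 6.5 phosphate buffer by induced transformants. Radioactivity is counted by liquid scintillation and normalised to OD600. Results are compared with pPIC3.5K vector-alone cells. Mean ± SE (n=6).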

Series [5] has as its target T1, Solute carrier family 15 member 1. Kind of series: Drug uptake in Pichia pastoris GS115 expressing rat recombinant PEPT1 at 5 uM after 30s by dual-channel liquid scintillation counting analysis in presence of L-histidine relative to control. To be noted: in vivo, 0.5 min. In outline:
as §1

Turning to `[3H]C(C(=O)O)N(C)C(=O)CN` (stereo unspecified), the Drug uptake in series [1] amounted to 94.8%; in series [3] it was 100%; in series [4] it was 87.4%; in series [5], 113%. Besides, the Kd in series [2] was 2.21 uL/OD/min. Besides, the uptake ratio at 0.5 min, 5 µM on PEPT1 amounted to 61.
